Experimental data taken from ChEMBL document CHEMBL3351702, “Design, synthesis and characterization of fluoro substituted novel pyrazolylpyrazolines scaffold and their pharmacological screening” (Eur J Med Chem, 2014).
Converted amounts (≈) assume the structure as drawn.

How the values were obtained:
[1] = test system: Clostridium tetani; assay: Antimicrobial activity against Clostridium tetani MTCC 449 assessed as absence of visible growth after 24 to 48 hrs by broth micro dilution method; assay type: functional
[2] = test system: Bacillus subtilis; assay: Antimicrobial activity against Bacillus subtilis MTCC 441 assessed as absence of visible growth after 24 to 48 hrs by broth micro dilution method; assay type: functional
[3] = test system: Streptococcus pneumoniae; assay: Antimicrobial activity against Streptococcus pneumoniae MTCC 1936 assessed as absence of visible growth after 24 to 48 hrs by broth micro dilution method; assay type: functional
[4] = test system: Escherichia coli; assay: Antimicrobial activity against Escherichia coli MTCC 443 assessed as absence of visible growth after 24 to 48 hrs by broth micro dilution method; assay type: functional
[5] = test system: Salmonella typhi; assay: Antimicrobial activity against Salmonella typhi MTCC 98 assessed as absence of visible growth after 24 to 48 hrs by broth micro dilution method; assay type: functional, Salmonella enterica subsp. enterica serovar Typhi; conditions: Salmonella enterica
[6] = test system: Vibrio cholerae; assay: Antimicrobial activity against Vibrio cholerae MTCC 3906 assessed as absence of visible growth after 24 to 48 hrs by broth micro dilution method; assay type: functional
[7] = test system: Candida albicans; assay: Antimicrobial activity against Candida albicans MTCC 227 assessed as absence of visible growth after 24 to 48 hrs by broth micro dilution method; assay type: functional
Outline: (§1)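 Fungal broth microdilution following NCCLS, in Sabouraud dextrose broth, with compounds diluted from DMSO and inoculum adjusted to 10⁸ CFU/mL by turbidity. Growth read at 24 and 48 h. MIC is the highest dilution preventing turbidity after spot subculture. Griseofulvin and nystatin were the references.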

[8] = test system: Aspergillus fumigatus; assay: Antimicrobial activity against Aspergillus fumigatus MTCC 3008 assessed as absence of visible growth after 24 to 48 hrs by broth micro dilution method; assay type: functional; outline: as §1
[9] = test system: Mycobacterium tuberculosis; assay: Antituberculosis activity against Mycobacterium tuberculosis H37Rv assessed as inhibition of colony formation at 250 ug/ml after 4 weeks of incubation; assay type: functional; conditions: 672 h
[10] = test system: Plasmodium falciparum; assay: Antimalarial activity against chloroquine ane quinine-sensitive ring stage of Plasmodium falciparum assessed as inhibition of parasite growth after 48 hrs; assay type: functional, organism-based
Outline: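 P. falciparum field strain from a Surat hospital, cultured by a modified Trager–Jensen method and synchronized with 5% D-sorbitol at ring stage. Rings at 1–2% parasitaemia and 2.5% haematocrit in hypoxanthine-free RPMI-1640 with 10% human plasma. Exposed to 7 concentrations, diluted from DMSO stocks, for one 48 h cycle at 37 °C. Growth inhibition % measured; IC50 by interpolation; duplicate runs, mean reported.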

`Cc1nn(-c2ccccc2)c(Oc2ccccc2F)c1C1CC(c2ccc(F)cc2)=NN1c1ccc(Br)cc1` (stereo not drawn) was tested, and the MIC [1] was 500 µg/mL (≈ 854 µM), the MIC [2] was 200 µg/mL (≈ 342 µM) and the MIC [3] was 250 µg/mL (≈ 427 µM). The MIC [4] was 100 µg/mL (≈ 171 µM), the MIC [5] was 200 µg/mL (≈ 342 µM) and the MIC [6] was 500 µg/mL (≈ 854 µM). The MIC [7] was 250 µg/mL (≈ 427 µM), the MIC [8] was 1000 µg/mL (≈ 1710 µM) and the inhibition at 250 µg/mL [9] was 94%. The IC50 [10] was 0.088 µg/mL (≈ 0.15 µM).

In the case of `COc1ccc(N2N=C(c3ccc(F)cc3)CC2c2c(C)nn(-c3ccccc3)c2Oc2ccc(F)cc2)cc1` (stereo not drawn), the MIC [1] is reported as 200 µg/mL (≈ 373 µM), the MIC [2] is reported as 62.5 µg/mL (≈ 116 µM) and the MIC [3] is reported as 125 µg/mL (≈ 233 µM). It also gave an MIC [4] of 500 µg/mL (≈ 932 µM), an MIC [5] of 500 µg/mL (≈ 932 µM) and an MIC [6] of 100 µg/mL (≈ 186 µM). The MIC [7] was 500 µg/mL (≈ 932 µM), the MIC [8] was 250 µg/mL (≈ 466 µM) and the inhibition at 250 µg/mL [9] was 74%. The IC50 [10] was 0.25 µg/mL (≈ 0.466 µM).

`COc1ccc(N2N=C(c3ccc(F)cc3)CC2c2c(C)nn(-c3ccccc3)c2Oc2cccc(C(F)(F)F)c2)cc1` (stereo not drawn) was tested, and the MIC [1] was 200 µg/mL (≈ 341 µM), the MIC [2] was 100 µg/mL (≈ 170 µM) and the MIC [3] was 200 µg/mL (≈ 341 µM). It also gave an MIC [4] of 100 µg/mL (≈ 170 µM), an MIC [5] of 100 µg/mL (≈ 170 µM) and an MIC [6] of 250 µg/mL (≈ 426 µM). The MIC [7] was 250 µg/mL (≈ 426 µM), the MIC [8] was 500 µg/mL (≈ 852 µM) and the inhibition at 250 µg/mL [9] was 52%. It also gave an IC50 [10] of 0.3 µg/mL (≈ 0.511 µM).

`COc1ccc(N2N=C(c3ccc(F)cc3)CC2c2c(C)nn(-c3ccccc3)c2Oc2cccc(F)c2)cc1` (stereo not drawn) gave an MIC [1] of 200 µg/mL (≈ 373 µM), an MIC [2] of 200 µg/mL (≈ 373 µM) and an MIC [3] of 100 µg/mL (≈ 186 µM). For the same compound, the MIC [4] was 500 µg/mL (≈ 932 µM), the MIC [5] was 500 µg/mL (≈ 932 µM) and the MIC [6] was 200 µg/mL (≈ 373 µM). It also gave an MIC [7] of 1000 µg/mL (≈ 1860 µM), an MIC [8] greater than 1000 µg/mL and an inhibition at 250 µg/mL [9] of 56%. It also gave an IC50 [10] of 0.57 µg/mL (≈ 1.06 µM).

With `Cc1nn(-c2ccccc2)c(Oc2cccc(F)c2)c1C1CC(c2ccc(F)cc2)=NN1c1ccc(Br)cc1` (stereo not drawn) the MIC [1] was 250 µg/mL (≈ 427 µM), the MIC [2] was 250 µg/mL (≈ 427 µM) and the MIC [3] was 500 µg/mL (≈ 854 µM). It also gave an MIC [4] of 500 µg/mL (≈ 854 µM), an MIC [5] of 200 µg/mL (≈ 342 µM) and an MIC [6] of 125 µg/mL (≈ 214 µM). The MIC [7] was 250 µg/mL (≈ 427 µM), the MIC [8] was greater than 1000 µg/mL and the inhibition at 250 µg/mL [9] was 56%. For the same compound, the IC50 [10] was 0.06 µg/mL (≈ 0.102 µM).

`O=C(O)c1cn(C2CC2)c2cc(N3CCNCC3)c(F)cc2c1=O` [CIPROFLOXACIN] was tested, and the MIC [3] was 25 µg/mL (≈ 75.4 µM), the MIC [4] was 25 µg/mL (≈ 75.4 µM) and the MIC [5] was 25 µg/mL (≈ 75.4 µM). The MIC [6] was 25 µg/mL (≈ 75.4 µM).

Work on `CO[C@H]1/C=C/O[C@@]2(C)Oc3c(C)c(O)c4c(O)c(c(/C=N/N5CCN(C)CC5)c(O)c4c3C2=O)NC(=O)/C(C)=C\C=C\[C@H](C)[C@H](O)[C@@H](C)[C@@H](O)[C@@H](C)[C@H](OC(C)=O)[C@@H]1C` [RIFAMPIN] yielded an inhibition at 250 µg/mL [9] of 98%.

`Cc1nn(-c2ccccc2)c(Oc2ccccc2F)c1C1CC(c2ccc(F)cc2)=NN1c1ccc(F)cc1` (stereo not drawn) gave an MIC [1] of 250 µg/mL (≈ 477 µM), an MIC [2] of 500 µg/mL (≈ 953 µM) and an MIC [3] of 250 µg/mL (≈ 477 µM). It also gave an MIC [4] of 200 µg/mL (≈ 381 µM), an MIC [5] of 250 µg/mL (≈ 477 µM) and an MIC [6] of 250 µg/mL (≈ 477 µM). For the same compound, the MIC [7] was 1000 µg/mL (≈ 1910 µM), the MIC [8] was 100 µg/mL (≈ 191 µM) and the inhibition at 250 µg/mL [9] was 10%. For the same compound, the IC50 [10] was 0.025 µg/mL (≈ 0.0477 µM).

Work on `CCn1cc(C(=O)O)c(=O)c2cc(F)c(N3CCNCC3)cc21` [NORFLOXACIN] yielded an MIC [1] of 50 µg/mL (≈ 157 µM), an MIC [2] of 100 µg/mL (≈ 313 µM) and an MIC [3] of 10 µg/mL (≈ 31.3 µM). It also gave an MIC [4] of 10 µg/mL (≈ 31.3 µM), an MIC [5] of 10 µg/mL (≈ 31.3 µM) and an MIC [6] of 10 µg/mL (≈ 31.3 µM).

Compound `Cc1nn(-c2ccccc2)c(Oc2ccc(F)cc2)c1C1CC(c2ccc(F)cc2)=NN1c1ccc(Br)cc1` (stereo not drawn) has an MIC [1] of 125 µg/mL (≈ 214 µM), an MIC [2] of 500 µg/mL (≈ 854 µM) and an MIC [3] of 500 µg/mL (≈ 854 µM). It also gave an MIC [4] of 200 µg/mL (≈ 342 µM), an MIC [5] of 200 µg/mL (≈ 342 µM) and an MIC [6] of 500 µg/mL (≈ 854 µM). The MIC [7] was 500 µg/mL (≈ 854 µM), the MIC [8] was greater than 1000 µg/mL and the inhibition at 250 µg/mL [9] was 96%. The IC50 [10] was 0.025 µg/mL (≈ 0.0427 µM).

`Cc1nn(-c2ccccc2)c(Oc2cccc(C(F)(F)F)c2)c1C1CC(c2ccc(F)cc2)=NN1c1ccc(Br)cc1` (stereo not drawn) showed an MIC [1] of 250 µg/mL (≈ 393 µM), an MIC [2] of 250 µg/mL (≈ 393 µM) and an MIC [3] of 500 µg/mL (≈ 787 µM). The MIC [4] was 250 µg/mL (≈ 393 µM), the MIC [5] was 200 µg/mL (≈ 315 µM) and the MIC [6] was 250 µg/mL (≈ 393 µM). The MIC [7] was 1000 µg/mL (≈ 1570 µM), the MIC [8] was 500 µg/mL (≈ 787 µM) and the inhibition at 250 µg/mL [9] was 91%. It also gave an IC50 [10] of 1.46 µg/mL (≈ 2.3 µM).

`O=C(N[C@H](CO)[C@H](O)c1ccc([N+](=O)[O-])cc1)C(Cl)Cl` [CHLORAMPHENICOL] was tested, and the MIC [1] was 50 µg/mL (≈ 155 µM), the MIC [2] was 50 µg/mL (≈ 155 µM) and the MIC [3] was 50 µg/mL (≈ 155 µM). The MIC [4] was 50 µg/mL (≈ 155 µM), the MIC [5] was 50 µg/mL (≈ 155 µM) and the MIC [6] was 50 µg/mL (≈ 155 µM).

NYSTATIN was tested, and the MIC [7] was 100 µg/mL and the MIC [8] was 100 µg/mL.

In the case of `CC1(C)S[C@@H]2[C@H](NC(=O)[C@H](N)c3ccccc3)C(=O)N2[C@H]1C(=O)O` [AMPICILLIN], the MIC [1] is reported as 250 µg/mL (≈ 715 µM), the MIC [2] is reported as 250 µg/mL (≈ 715 µM) and the MIC [3] is reported as 100 µg/mL (≈ 286 µM). The MIC [4] was 100 µg/mL (≈ 286 µM), the MIC [5] was 100 µg/mL (≈ 286 µM) and the MIC [6] was 100 µg/mL (≈ 286 µM).

With `COC1=CC(=O)C[C@@H](C)[C@]12Oc1c(Cl)c(OC)cc(OC)c1C2=O` [GRISEOFULVIN] the MIC [7] was 500 µg/mL (≈ 1420 µM) and the MIC [8] was 100 µg/mL (≈ 283 µM).

For `COc1ccc(N2N=C(c3ccc(F)cc3)CC2c2c(C)nn(-c3ccccc3)c2Oc2ccccc2F)cc1` (stereo not drawn), the MIC [1] was 500 µg/mL (≈ 932 µM), the MIC [2] was 100 µg/mL (≈ 186 µM) and the MIC [3] was 500 µg/mL (≈ 932 µM). For the same compound, the MIC [4] was 500 µg/mL (≈ 932 µM), the MIC [5] was 500 µg/mL (≈ 932 µM) and the MIC [6] was 500 µg/mL (≈ 932 µM). The MIC [7] was 500 µg/mL (≈ 932 µM), the MIC [8] was 250 µg/mL (≈ 466 µM) and the inhibition at 250 µg/mL [9] was 22%. It also gave an IC50 [10] of 0.65 µg/mL (≈ 1.21 µM).

Work on `C=C[C@H]1CN2CC[C@H]1C[C@H]2[C@H](O)c1ccnc2ccc(OC)cc12` [QUININE] yielded an IC50 [10] of 0.268 µg/mL (≈ 0.826 µM).

Compound `Cc1nn(-c2ccccc2)c(Oc2ccc(F)cc2)c1C1CC(c2ccc(F)cc2)=NN1c1ccc(F)cc1` (stereo not drawn) has an MIC [1] of 250 µg/mL (≈ 477 µM), an MIC [2] of 500 µg/mL (≈ 953 µM) and an MIC [3] of 100 µg/mL (≈ 191 µM). The MIC [4] was 500 µg/mL (≈ 953 µM), the MIC [5] was 250 µg/mL (≈ 477 µM) and the MIC [6] was 200 µg/mL (≈ 381 µM). The MIC [7] was 200 µg/mL (≈ 381 µM), the MIC [8] was greater than 1000 µg/mL and the inhibition at 250 µg/mL [9] was 40%. For the same compound, the IC50 [10] was 0.022 µg/mL (≈ 0.0419 µM).
